High-throughput results: PubChem, several laboratories
The list is not random: actives were taken first. Their share in the collection is about 2.2%.
EBI2 block = antagonists of human EBI2 receptor; P32249; inhibition, % at 5 µM; actives 0.81% (n = 360,000); EBI2 beta-arrestin recruitment, luminescence, 7a,25-OHC stimulated; in the data active = inhibition above about 38%;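 also: enzyme fragment complementation signal reports receptor beta-arrestin coupling in cells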
APJ ag = APJ receptor agonism | P35414 | actives 0.11% (n = 330,000) | CHO-K1 APJ PathHunter beta-arrestin, luminescence; 0% DMSO wells, 100% apelin | activation, % at 20 µM;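 active = activation more than six SD over the plate average, tested at 20 µM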
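system = engineered CHO-K1 APJ arrestin reporter cells | input = 1000 cells per well | timing = overnight seeding, 90 min compound at 25 °C, 1 h detection | measured by = enzyme-fragment complementation luminescence | read-out = beta-arrestin recruitment to APJ as agonist activity, luminescent signal | control set = negative DMSO alone, positive Apelin-13 at 10 nM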
APJ antagonist = APJ receptor antagonism | AID 2521 | inhibition, % at 20 µM | CHO-K1 APJ beta-arrestin complementation, luminescence | actives 0.32% (n = 330,000);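 active = inhibition above about 40% at 20 µM, limit read from the data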;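 also: cells challenged with 10 nM apelin-13 agonist together with compound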
m5-HT2A agonist = mouse HTR2A agonism via beta-arrestin recruitment; actives 0.66% (n = 360,000); CHO-K1 mHTR2A beta-arrestin complementation, luminescence; percent of 30 µM serotonin response; activation, % at 7.6 µM;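 active = activation above a run cutoff, the mean activation of all tested compounds plus 3 SD, cut at about 14% in these data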
CXCR6 block = CXCR6 (human) receptor inhibition. actives 0.36% (n = 360,000). CHO-K1 PathHunter CXCR6 beta-arrestin, luminescence. inhibition, % at 20 µM; in the data active = inhibition above about 34%, passing the limit was not always enough;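 also: antagonist mode with CXCL16 agonist at 10 nM final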
Target sequence (O00574 whole entry, looked up): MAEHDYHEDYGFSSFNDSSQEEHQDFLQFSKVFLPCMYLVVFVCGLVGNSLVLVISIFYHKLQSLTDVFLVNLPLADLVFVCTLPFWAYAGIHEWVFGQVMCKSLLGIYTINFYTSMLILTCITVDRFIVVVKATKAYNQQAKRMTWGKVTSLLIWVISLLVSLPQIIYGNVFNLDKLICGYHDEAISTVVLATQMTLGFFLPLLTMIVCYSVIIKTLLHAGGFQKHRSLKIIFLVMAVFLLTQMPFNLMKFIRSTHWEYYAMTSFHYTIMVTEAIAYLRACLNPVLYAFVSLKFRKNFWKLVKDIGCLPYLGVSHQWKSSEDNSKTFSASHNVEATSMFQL
CCR6 antagonist = blocks CCL20-driven beta-arrestin recruitment at human CCR6; P51684; actives 0.49% (n = 340,000); CHO-K1 CCR6 PathHunter beta-arrestin, luminescence, CCL20-stimulated; inhibition, % at 20 µM;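 active = compounds whose inhibition of the agonist-driven luminescence signal at 20 µM reaches about 50%, limit read from the data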;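 also: cells stimulated with CCL20 at 14 nM final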
Target sequence (P51684 whole entry, looked up): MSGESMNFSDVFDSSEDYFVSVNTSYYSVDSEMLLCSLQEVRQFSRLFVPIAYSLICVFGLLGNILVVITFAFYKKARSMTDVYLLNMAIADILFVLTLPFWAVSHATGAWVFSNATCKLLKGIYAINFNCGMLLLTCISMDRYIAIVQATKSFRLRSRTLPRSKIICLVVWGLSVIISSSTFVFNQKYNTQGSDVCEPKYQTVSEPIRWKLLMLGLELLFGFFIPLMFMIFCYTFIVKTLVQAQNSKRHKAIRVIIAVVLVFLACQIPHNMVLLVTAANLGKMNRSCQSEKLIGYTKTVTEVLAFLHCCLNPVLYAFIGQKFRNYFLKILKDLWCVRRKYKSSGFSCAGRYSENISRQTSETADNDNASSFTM
Each line names hits and unclear results; the compound was inactive in the other large screens.

O=C(Nc1cccc2ccccc12)c1cn(-c2ccccc2)nc1-c1cccs1	m5-HT2A agonist 17
COc1ccc(/C=C2\CN(Cc3ccccc3)C/C(=C\c3ccc(OC)c(O)c3)C2=O)cc1O	CXCR6 block 51.6
O=C(C1=C[C@H](c2csc3ccccc23)C[C@H](OCc2ccc(CO)cc2)O1)N1CCN(Cc2ccc3c(c2)OCO3)CC1	EBI2 block 51.2
CC(C)CN=Cc1c(O)c([N+](=O)[O-])cc2oc3c(c12)CCCC3	none
CCC1(C)Cc2ccccc2-c2nc(NN)[nH]c(=O)c21 (centres undefined)	none
O=C1C(Cl)=C(N2CCN(c3ccccc3[N+](=O)[O-])CC2)C(=O)c2ccccc21	CXCR6 block 42 (no result: APJ ag, APJ antagonist, CCR6 antagonist)
Cc1ccc2nc3cc([N+](=O)[O-])cc([N+](=O)[O-])c3cc2c1	EBI2 block 53 (no result: APJ ag, APJ antagonist)
O=C(/C=C/c1ccc(O)c(O)c1)c1ccc(S(=O)(=O)N2CCCCCC2)cc1	APJ antagonist 41.9, CCR6 antagonist 62.5
C[C@@H](C(=O)NCc1ccccc1)[C@@H]1C[C@@]1(C)[C@@H](NC(=O)OCc1ccccc1)c1ccccc1	none
COc1cccc2cc(-c3nnc(SCC(=O)Nc4nc(C)cs4)n3C)oc12	m5-HT2A agonist 24.7
Cc1ccc(S(=O)(=O)N2CCN(S(=O)(=O)c3cccs3)CC2)cc1	none
CC(=O)C1=CCC(c2ccccc2)N(Cc2ccccc2)C1 (centres undefined)	none (no result: APJ ag, APJ antagonist, CXCR6 block, CCR6 antagonist)
CN(CC(=O)Nc1ccc(Cl)cc1)C(=O)CN1C(=O)C2CCCCC2C1=O (centres undefined)	none (no result: APJ ag, APJ antagonist, CCR6 antagonist)
CCCCn1c(N)c(C(=S)NC(=O)CC(C)C)c(=O)n(C)c1=O	CXCR6 block 47.7 (no result: APJ ag, APJ antagonist, CCR6 antagonist)
COc1ccc(CN2C(=O)C(CC(=O)NCC3CCCCC3)CC(C(=O)N(C(C)C)C(C)C)=C2C)cc1 (centres undefined)	none (no result: APJ ag, APJ antagonist, CCR6 antagonist)
CC(=O)OC1(C)C=Cc2ccccc2C1=NS(=O)(=O)c1ccccc1 (centres undefined)	none (no result: APJ ag, APJ antagonist, CCR6 antagonist)
CCOc1ccc(Cl)cc1-c1cc(C(=O)NCc2cccc(C(F)(F)F)c2)[nH]n1	none (no result: APJ ag, APJ antagonist, CCR6 antagonist)
CCCN1/C(=C2/SC(=S)N(CC)C2=O)C=Cc2ccccc21	CCR6 antagonist 54
Cc1ccccc1C(=O)Nc1cccc(C(=O)N/N=C/c2cc(Cl)cc([N+](=O)[O-])c2O)c1	CCR6 antagonist 71
CC(=O)c1ccc(N=Nc2c(C)[nH]n(-c3ccccc3)c2=O)cc1	CXCR6 block 40
C[C@@H](C(=O)NCCc1c[nH]c2ccccc12)[C@@H]1C[C@@]1(C)[C@@H](NC(=O)OCc1ccccc1)c1ccccc1	EBI2 block 75
COC(=O)c1ccc(CCc2cc(O)ccc2O)cc1	none (no result: APJ ag, APJ antagonist)
CN1CCc2nc(SCc3ccc(Cl)cc3)c(C#N)c(-c3cccs3)c2C1	CCR6 antagonist 74 (no result: EBI2 block, m5-HT2A agonist, CXCR6 block)
COC(=O)C(Sc1ccc(Cl)cc1)C1SC(=S)N(Cc2ccccc2)C1=O (centres undefined)	none (no result: APJ ag, APJ antagonist, CCR6 antagonist)
CCOC(=O)Nc1ccc(Oc2ccccc2)cc1	none
CC(C)(C)C1CCC(=NNC(=S)NCc2ccccc2)CC1 (centres undefined)	CCR6 antagonist 52
O=C(Nc1nnc([C@@H]2C[C@H](O)[C@@H](CO)O2)s1)c1cccc2ccccc12	none (no result: APJ ag, APJ antagonist, CCR6 antagonist)
CCCCn1nnnc1C(CC)N1CCN(C/C=C/c2ccccc2)CC1 (centres undefined)	none (no result: APJ ag, APJ antagonist, CCR6 antagonist)
COC(=O)[C@H](CC(C)C)NC(=O)CC[C@H]1O[C@@H](n2cc(C)c(=O)[nH]c2=O)C[C@@H]1O	none (no result: APJ ag, APJ antagonist, CCR6 antagonist)
Cc1ccc(Nc2nc(-c3c(C)nc4ccccn34)cs2)cc1	EBI2 block 65
CCOc1ccc(S(=O)(=O)N(C)CC(=O)NCc2ccccn2)cc1	none
Cc1c(C(=O)NCCNc2ncc(C(F)(F)F)cc2Cl)cccc1[N+](=O)[O-]	none
C[C@H]1C[C@@H]2[C@H]([C@@H](O)C[C@@]3(C)[C@H]2CC[C@]3(O)C(=O)CO)[C@@]2(C)C=CC(=O)C=C12	m5-HT2A agonist 18
O=C(CN1CCN(S(=O)(=O)c2ccc(Br)cc2)CC1)Nc1ccc2c(c1)OCO2	CXCR6 block 61.7
COc1ccc(-c2sc3ccc(N4CCOCC4)cc3c2C#CCO)cc1	none
Cc1c(C(=O)N2CCN(c3ncccn3)CC2)oc2ccc(F)cc12	none
CNc1c(C(=O)O)ccc2c1C(=O)c1ccccc1C2=O	CCR6 antagonist 53
CCCCC1C(=O)N(c2ccccc2)N(c2ccc(O)cc2)C1=O (centres undefined)	CXCR6 block 43, CCR6 antagonist 57
COc1ccc(NC(=O)COC(=O)c2cc([N+](=O)[O-])ccc2N2CCOCC2)cc1	CCR6 antagonist 113.4
CSc1ncc(Cl)c(C(=O)Nc2ccc(S(=O)(=O)Nc3nccc(C)n3)cc2)n1	none
COc1ccc([C@H]2CC(=O)C=C(c3cc4ccccc4s3)C2)cc1	EBI2 block 62.9
CCc1nc2ccc(C(=O)Nc3cccc(OCC(=O)N(C)C)c3)cn2c1N(CCC(C)C)CCN(C)C	none (no result: APJ ag, APJ antagonist, CCR6 antagonist)
COc1ccc2c(c1)c1ccc3c(c1n2C)C(=O)C=CC3=O	APJ antagonist 44, CXCR6 block 79, CCR6 antagonist 106
O=C(c1ccco1)N1CCN(c2ccc(F)cc2)CC1	none
NNc1ncnc2scc(-c3ccc(Cl)cc3)c12	APJ antagonist 46.2
CCc1nc2ccc(C(=O)Nc3cccc(NS(C)(=O)=O)c3)cn2c1N(C)C(=O)c1cccc(OC)c1	none (no result: APJ ag, APJ antagonist, CCR6 antagonist)
O=C1C(Cc2ccccc2)Nc2ncnc(N3CCCCC3)c2N1Cc1ccc(Cl)cc1 (centres undefined)	CCR6 antagonist 51.1
CC(NC(=O)C1CCN(Cc2ccc(Oc3ccccc3)cc2)CC1)c1cccc2ccccc12 (centres undefined)	none (no result: APJ ag, APJ antagonist, CCR6 antagonist)
CC(=O)/C=C1/C(=O)Nc2ccccc21	APJ antagonist 92, CCR6 antagonist 76
O=C1Nc2ccc(Br)cc2/C1=C/C(=O)c1ccccc1	EBI2 block 79 (no result: APJ ag, APJ antagonist, CCR6 antagonist)
OC(CNCCc1ccc(C(F)(F)F)cc1)COC(c1ccccc1)c1ccccc1 (centres undefined)	CCR6 antagonist 60.0
Cc1ccc(C(=O)/C=C/C(=O)c2ccc(C)cc2)cc1	CXCR6 block 92, CCR6 antagonist 100
CCCN(CCC)CCNS(=O)(=O)c1ccc2c(c1)oc(=O)n2C	CCR6 antagonist 118.8
Nc1sc2c(c1C(=O)NC1CCS(=O)(=O)C1)CCCC2 (centres undefined)	m5-HT2A agonist 22
COC(=O)c1[nH]c2cc(C)ccc2c1NC(=O)CN1CCOCC1	none
O=C(NCCCN1CCN(c2ccccc2F)CC1)C1CCN(S(=O)(=O)c2cccs2)CC1	m5-HT2A agonist 15
CCOC(=O)C1=NN(C(=O)c2ccccc2)C(O)(c2ccc(C)cc2)C1 (centres undefined)	none
COc1cc(-c2nc(-c3ccccc3)c(-c3cc([N+](=O)[O-])ccc3C)[nH]2)cc(OC)c1OC	EBI2 block 37.6, CXCR6 block 49.4
O=C(NC(=S)Nn1cnc2c(cnn2-c2ccccc2)c1=O)c1ccc(Oc2ccccc2)cc1	none
COc1ccc(Cc2c(C3CCCCC3)nc3c(Cl)cc(C(F)(F)F)cn23)c(C)c1	none (no result: APJ ag, APJ antagonist, CCR6 antagonist)
